# NPY-Y2 antag – blocks the human neuropeptide Y Y2 receptor. NPY-Y2 expressing cells, antagonist mode. inhibition, % at 2.7 µM. 0.99% of 140,000 active. P49146; in the data active = inhibition above about 17%;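 also: 0% = vehicle with agonist challenge and 100% = reference antagonist with challenge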
# PGE2 EP2 inh – inhibitors of human EP2 prostaglandin E2 receptor; C6 glioma cells expressing human EP2, cAMP TR-FRET; cells stimulated with saturating PGE2; 0.52% of 260,000 active; inhibition, % at 25 µM;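 active = percent inhibition above 40 after rounding to a whole number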;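 also: rat C6 glioma host cells with rolipram phosphodiesterase inhibitor present; the protocol text gives 20 µM as final concentration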
# NPY-Y1 PAM-ag – potentiators or agonists of human neuropeptide Y receptor Y1; P25929; NPY-Y1 expressing cells, potentiator/agonist activation; activation, % at 3.6 µM; 0.37% of 220,000 active; in the data active = activation above about 33%, passing the limit was not always enough;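 also: cells stimulated with NPY at EC10 then isoproterenol at EC100; 0% = low agonist plus stimulus and 100% = saturating agonist plus stimulus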
# Target sequence (P25929 whole entry, looked up): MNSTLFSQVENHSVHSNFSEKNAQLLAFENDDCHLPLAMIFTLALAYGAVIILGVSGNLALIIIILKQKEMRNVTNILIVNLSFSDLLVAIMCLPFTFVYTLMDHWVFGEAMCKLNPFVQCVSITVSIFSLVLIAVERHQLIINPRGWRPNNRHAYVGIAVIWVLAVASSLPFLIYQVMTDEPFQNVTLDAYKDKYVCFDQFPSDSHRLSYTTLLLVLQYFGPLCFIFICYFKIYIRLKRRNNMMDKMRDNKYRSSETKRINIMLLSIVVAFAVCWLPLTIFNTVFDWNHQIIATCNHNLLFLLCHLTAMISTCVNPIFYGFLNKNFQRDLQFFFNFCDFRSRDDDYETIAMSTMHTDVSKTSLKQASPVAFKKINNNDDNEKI
# EP2 modulator – modulators of human EP2 prostaglandin E2 receptor | P43116 | EP2-expressing cells, cAMP HTRF FRET, PGE2 co-stimulation | induction, % at 25 µM | 0.83% of 260,000 active | AID 940;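 active = compounds whose cAMP rise, as percent of the full-agonist control response, exceeds 60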;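 also: rat C6 glioma line stably carrying human EP2 under a CMV promoter; the protocol text gives 20 µM as final concentration; 100% = response of wells given 1 µM PGE2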
# NPY-Y1 antag – NPY-Y1 (human) receptor antagonism; P25929; HEK293-CNG Y1 cells, membrane potential fluorescence; NPY at EC95, then isoproterenol; inhibition, % at 3.6 µM; 1% of 200,000 active; AID 1040;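 active = inhibition above the campaign mean inhibition of all tested compounds plus 3 SD, cut at about 20% in these data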;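 also: 0% = DMSO wells given NPY plus isoproterenol and 100% = isoproterenol alone without NPY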
#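 Material: HEK293 Y1/CNG channel cell line; also added: NPY (25 nM), isoproterenol (1 µM), Ro 20-1724 (25 µM); doses: one concentration, 3.6 µM, in 0.4% DMSO; schedule: compound incubation 1 h at room temperature, readout 45 min post-stimulation; technique: membrane potential fluorescence; measure: fluorescence ratio normalized to % inhibition between controls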
# NPY-Y2 PAM-ag – potentiates or activates human NPY-Y2 receptor. AID 1359. cells expressing NPY-Y2, potentiator/agonist read-out. activation, % at 3.6 µM. 0.45% of 220,000 active. P49146; in the data active = activation above about 27%;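 also: cells stimulated with NPY near EC25 plus isoproterenol at EC100; 0% = vehicle plus submaximal agonist and 100% = vehicle plus saturating agonist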
# NPY1 antag ctr – human NPY-Y1 antagonism in NPY-Y2 counter-screen; shares compounds with NPY-Y2 antag; cell-based NPY-Y1 antagonism counterscreen; inhibition, % at 3.6 µM; 19% of 710 active; AID 1256; in the data active = inhibition above about 20%;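 also: cells challenged with NPY then isoproterenol with cAMP sensed through a CNG channel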
# NPY-Y2 ant conf – confirmation of human neuropeptide Y receptor Y2 antagonists; HEK293 NPY-Y2 CNG channel, membrane potential fluorescence; inhibition, % at 2.8 µM; 32% of 710 active; shares compounds with NPY-Y2 antag;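 active = mean inhibition of triplicate wells above the hit cutoff set in the primary screen, cut at about 17% in these data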;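 also: 0% = DMSO with NPY challenge and 100% = BIIE0246 high control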
# The depositor's hits bear a star; · = not tested or not shown. A selection: hits, their analogues and other compounds. The true share with any hit is near 2.8%.
SMILES,NPY-Y2 antag,PGE2 EP2 inh,NPY-Y1 PAM-ag,EP2 modulator,NPY-Y1 antag,NPY-Y2 PAM-ag,NPY1 antag ctr,NPY-Y2 ant conf
Cc1ccc2nc3c(c(Nc4ccc5c(c4)OCCO5)c2c1)CCC3,22*,9,-13,-21,13,19,13,13
O=C(Cc1ccccc1)Nn1cnc2ccccc21,25*,17,3,-7,3,-7,2,0
Cc1ccc(C(C(=O)NC2CCCCC2)N(Cc2cccnc2)C(=O)C2COc3ccccc3O2)o1 (stereo not drawn),25*,14,8,-3,7,2,3,8
CCS(=O)(=O)c1ccc(OC)c(N=Nc2ccc(O)c3ncccc23)c1,·,10,-3,40,-6,-10,·,·
O=C(CSc1nnc(-c2ccccc2O)o1)Oc1ccc(Br)cc1,8,3,-23,7,13,-19,·,·
Clc1ccc(OCc2cc(-c3ccccc3)no2)cc1Cl,23*,18,-30,-8,8,-33,39*,39*
COc1ccc(-n2nnnc2-c2ccccc2)cc1,6,4,-15,5,-1,-1,·,·
CCOc1ccc(NC(=O)C2(c3ccc(OC)c(OC)c3)CCCC2)cc1,27*,2,-16,32,8,-2,4,3
O=C(NC1CCCCC1)c1cnn2c(C(F)(F)F)cc(-c3ccco3)nc12,19*,6,-25,19,13,5,10,3
Cc1ccc(C(=O)Nc2ccc(N3CCN(S(C)(=O)=O)CC3)cc2)cc1Cl,·,11,·,20,·,·,·,·
COC(=O)C/C=C/[C@@H](C)[C@@H](/C=N/OC[C@H]1O[C@H](c2ccccc2)C=C[C@@H]1Oc1ccc(OC)cc1)OC,19*,·,-39,35,25*,2,·,·
CCOC(=O)c1cnc(SCC(=O)Nc2ccccc2OCC)nc1N,·,9,·,-39,·,·,·,·
O=C(Nc1ccccc1Cl)NC1CC2CCCC(C1)N2C1CC1 (stereo not drawn),·,10,·,-80,·,·,·,·
CC(C)c1ccc(OCC(=O)Nc2ccc(OC(F)(F)F)cc2)cc1,5,12,-15,13,9,8,·,·
O=C(O)c1cccc(Nc2cc(Cl)c3nonc3c2[N+](=O)[O-])c1,·,3,1,0,-3,-10,·,·
CCCCCCNS(=O)(=O)c1ccc(NC(=O)C2CCCO2)cc1 (stereo not drawn),31*,11,-12,49,2,-5,8,29*
COc1cc(/C=N/n2cnnc2)ccc1OCc1ccc(C)cc1,40*,12,-42,9,19,-20,16,32*
O=c1c2oc3ccccc3c2[nH]c(=S)n1-c1ccc(F)cc1,·,15,-1,65*,3,3,·,·
CCOC(=O)CCCCC(=O)c1[nH]c(=O)[nH]c1CSc1nnc2c3ccccc3n(C(C)C)c2n1,32*,-2,-31,21,4,0,18,45*
COc1ccc(-c2noc(CSc3nc(-c4ccccc4)cc(=O)[nH]3)n2)cc1,25*,4,6,-9,6,-4,3,1
O=C(NC(c1ccccc1)c1c(O)ccc2ccccc12)c1ccccc1Cl (stereo not drawn),3,2,-29,14,9,-1,·,·
CSc1nc(Cc2ccc(Cl)cc2)nc2ccccc12,4,3,-7,57,1,-13,·,·
O=C(CNCC1CCCO1)Nc1cccc2ccccc12 (stereo not drawn),·,13,·,-18,·,·,·,·
CCOC(=O)c1c(-c2ccccc2)csc1NC(=O)CSc1nnc(C)s1,12,5,-25,34,9,-15,·,·
CCCc1nc(SCc2ccc(Cl)cc2Cl)n[nH]1,18*,6,-32,21,2,-4,3,7
Cc1cc2c(=O)oc(-c3cccc(Cl)c3)nc2s1,·,4,·,-17,·,·,·,·
CCNC(=S)NNC(=O)c1cc(-c2cccc(C)c2)nc2ccccc12,4,8,-3,-8,10,-3,·,·
CN1CCN(C(=O)[C@H]2C[C@@H](c3cccs3)NS(=O)(=O)N2C)CC1,·,·,·,-10,·,·,·,·
COc1ccc(-c2nnc(SCc3nnc(-c4ccc(Cl)cc4)o3)n2-c2ccccc2)cc1,23*,1,-2,-3,6,-5,18,14
